Measurements as given in publication PMC7042484 (Redox Biology, 2020).
Entries after “also recorded” stand apart in the source; their conditions may differ.

Columns and labels:
bacterial NOX5 [1] = molecular target: T1, bacterial NOX5 (Cylindrospermum stagnale, UniProt K9WT99); assay: MCLA assay on NOX5 membranes; format: biochemical
T1 sequence (K9WT99 1-693): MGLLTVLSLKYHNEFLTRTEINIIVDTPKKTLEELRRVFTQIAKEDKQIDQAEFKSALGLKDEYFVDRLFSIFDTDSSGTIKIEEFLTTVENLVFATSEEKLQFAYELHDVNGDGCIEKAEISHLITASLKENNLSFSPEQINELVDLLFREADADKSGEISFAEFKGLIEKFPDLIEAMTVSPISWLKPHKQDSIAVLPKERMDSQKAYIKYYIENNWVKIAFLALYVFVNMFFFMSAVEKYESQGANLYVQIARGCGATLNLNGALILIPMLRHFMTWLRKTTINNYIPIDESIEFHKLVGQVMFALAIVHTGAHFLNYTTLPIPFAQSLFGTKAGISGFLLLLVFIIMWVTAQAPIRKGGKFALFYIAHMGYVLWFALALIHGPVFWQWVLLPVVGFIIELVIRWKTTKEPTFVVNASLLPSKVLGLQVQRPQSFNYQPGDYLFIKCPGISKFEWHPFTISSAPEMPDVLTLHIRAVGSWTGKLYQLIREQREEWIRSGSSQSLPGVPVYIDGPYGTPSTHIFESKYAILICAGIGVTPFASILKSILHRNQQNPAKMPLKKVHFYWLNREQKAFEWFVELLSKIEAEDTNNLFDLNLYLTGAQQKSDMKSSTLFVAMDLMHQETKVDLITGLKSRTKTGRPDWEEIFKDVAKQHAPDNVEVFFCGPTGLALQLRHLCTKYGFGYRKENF
In short: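 E. coli membranes carrying FLAG-(His)8-SUMO-tagged C. stagnale NOX5, 12 μg, in PBS with 1 mM CaCl2, 0.5 μM FAD and 1 μM MCLA. Compound (100 μM single point, or concentration series) 10 min at 25 °C. Started with 200 μM NADPH; chemiluminescence read. Membranes lacking NOX5 set noise level. IC50 by sigmoidal fit, % of untreated control.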

bacterial NOX5 [2] = molecular target: T1, bacterial NOX5; assay: Initial evaluation on NOX5 membrane preparations; format: biochemical; conditions: 100 μM compound, membranes
human NOX2 = molecular target: T2, human NOX2 (Homo sapiens, UniProt P04839); assay: Initial evaluation on NOX2 membrane preparations; format: biochemical
T2 sequence (P04839 2-570 limits assumed): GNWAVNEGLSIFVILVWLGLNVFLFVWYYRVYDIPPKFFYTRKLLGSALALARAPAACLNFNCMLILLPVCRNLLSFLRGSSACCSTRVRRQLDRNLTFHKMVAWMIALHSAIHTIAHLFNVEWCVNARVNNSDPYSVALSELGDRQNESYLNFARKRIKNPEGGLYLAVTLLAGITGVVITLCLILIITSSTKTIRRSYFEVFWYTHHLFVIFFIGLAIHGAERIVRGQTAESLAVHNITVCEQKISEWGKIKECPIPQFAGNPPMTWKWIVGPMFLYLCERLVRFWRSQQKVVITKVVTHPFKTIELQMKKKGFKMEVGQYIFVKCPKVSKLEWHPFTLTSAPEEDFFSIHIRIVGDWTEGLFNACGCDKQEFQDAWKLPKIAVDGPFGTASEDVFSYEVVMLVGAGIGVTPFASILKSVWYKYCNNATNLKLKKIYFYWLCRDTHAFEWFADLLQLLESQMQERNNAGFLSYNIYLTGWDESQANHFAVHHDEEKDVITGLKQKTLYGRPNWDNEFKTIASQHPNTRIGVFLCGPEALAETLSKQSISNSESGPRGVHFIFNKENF
T2 sequence (P13498 2-195 partner limits assumed): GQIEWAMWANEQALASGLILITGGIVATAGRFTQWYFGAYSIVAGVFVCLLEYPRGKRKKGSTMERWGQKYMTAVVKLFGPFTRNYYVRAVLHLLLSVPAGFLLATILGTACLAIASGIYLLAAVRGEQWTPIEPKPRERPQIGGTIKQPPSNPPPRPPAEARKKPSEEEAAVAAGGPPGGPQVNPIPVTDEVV

human NOX4 = molecular target: T3, human NOX4 (Homo sapiens, UniProt Q9NPH5); assay: Initial evaluation on NOX4 membrane preparations; format: biochemical; conditions: for inhibition of NOX4 (in words): 100 μM compound, membranes
T3 sequence (Q9NPH5 1-578): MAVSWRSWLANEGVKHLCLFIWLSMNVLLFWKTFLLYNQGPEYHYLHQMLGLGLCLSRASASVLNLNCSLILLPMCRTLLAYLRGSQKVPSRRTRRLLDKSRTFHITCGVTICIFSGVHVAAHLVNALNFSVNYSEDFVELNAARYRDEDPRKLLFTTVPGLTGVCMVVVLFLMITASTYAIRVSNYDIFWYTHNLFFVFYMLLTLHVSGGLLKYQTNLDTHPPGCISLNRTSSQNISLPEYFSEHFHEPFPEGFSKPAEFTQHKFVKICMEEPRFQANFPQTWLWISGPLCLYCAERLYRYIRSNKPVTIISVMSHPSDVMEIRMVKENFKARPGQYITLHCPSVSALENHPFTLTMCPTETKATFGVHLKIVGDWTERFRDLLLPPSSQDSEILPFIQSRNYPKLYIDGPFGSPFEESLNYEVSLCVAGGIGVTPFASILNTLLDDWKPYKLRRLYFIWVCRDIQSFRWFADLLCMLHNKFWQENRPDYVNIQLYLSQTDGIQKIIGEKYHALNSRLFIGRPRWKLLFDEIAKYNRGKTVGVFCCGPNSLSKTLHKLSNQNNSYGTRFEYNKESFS
T3 sequence (P13498 2-195 partner limits assumed): T2 sequence (P13498 2-195 partner limits assumed)
In short: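 NOX4-p22 membranes from transfected HEK293 EBNA-1 cells, compound 100 μM, 10 min preincubation at 4 °C in PBS. Amplex Red: 100 μg membranes, 12.5 μM Amplex Red, 0.02 U/ml HRP, 40 μM FAD, started with 40 μM NADPH, ex 572/em 583 nm. CBA: 50 μg membranes, 20 μM FAD, then 200 μM coumarin boronic acid and 50 μM NADPH, ex 320/em 430 nm.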

xanthine oxidase = xanthine oxidase (Bos taurus, UniProt P80457); assay: Xanthine Oxidase assay; format: biochemical; conditions: 100 μM compound, hypoxanthine, Amplex Red/peroxidase
Sequence of xanthine oxidase (P80457 whole entry): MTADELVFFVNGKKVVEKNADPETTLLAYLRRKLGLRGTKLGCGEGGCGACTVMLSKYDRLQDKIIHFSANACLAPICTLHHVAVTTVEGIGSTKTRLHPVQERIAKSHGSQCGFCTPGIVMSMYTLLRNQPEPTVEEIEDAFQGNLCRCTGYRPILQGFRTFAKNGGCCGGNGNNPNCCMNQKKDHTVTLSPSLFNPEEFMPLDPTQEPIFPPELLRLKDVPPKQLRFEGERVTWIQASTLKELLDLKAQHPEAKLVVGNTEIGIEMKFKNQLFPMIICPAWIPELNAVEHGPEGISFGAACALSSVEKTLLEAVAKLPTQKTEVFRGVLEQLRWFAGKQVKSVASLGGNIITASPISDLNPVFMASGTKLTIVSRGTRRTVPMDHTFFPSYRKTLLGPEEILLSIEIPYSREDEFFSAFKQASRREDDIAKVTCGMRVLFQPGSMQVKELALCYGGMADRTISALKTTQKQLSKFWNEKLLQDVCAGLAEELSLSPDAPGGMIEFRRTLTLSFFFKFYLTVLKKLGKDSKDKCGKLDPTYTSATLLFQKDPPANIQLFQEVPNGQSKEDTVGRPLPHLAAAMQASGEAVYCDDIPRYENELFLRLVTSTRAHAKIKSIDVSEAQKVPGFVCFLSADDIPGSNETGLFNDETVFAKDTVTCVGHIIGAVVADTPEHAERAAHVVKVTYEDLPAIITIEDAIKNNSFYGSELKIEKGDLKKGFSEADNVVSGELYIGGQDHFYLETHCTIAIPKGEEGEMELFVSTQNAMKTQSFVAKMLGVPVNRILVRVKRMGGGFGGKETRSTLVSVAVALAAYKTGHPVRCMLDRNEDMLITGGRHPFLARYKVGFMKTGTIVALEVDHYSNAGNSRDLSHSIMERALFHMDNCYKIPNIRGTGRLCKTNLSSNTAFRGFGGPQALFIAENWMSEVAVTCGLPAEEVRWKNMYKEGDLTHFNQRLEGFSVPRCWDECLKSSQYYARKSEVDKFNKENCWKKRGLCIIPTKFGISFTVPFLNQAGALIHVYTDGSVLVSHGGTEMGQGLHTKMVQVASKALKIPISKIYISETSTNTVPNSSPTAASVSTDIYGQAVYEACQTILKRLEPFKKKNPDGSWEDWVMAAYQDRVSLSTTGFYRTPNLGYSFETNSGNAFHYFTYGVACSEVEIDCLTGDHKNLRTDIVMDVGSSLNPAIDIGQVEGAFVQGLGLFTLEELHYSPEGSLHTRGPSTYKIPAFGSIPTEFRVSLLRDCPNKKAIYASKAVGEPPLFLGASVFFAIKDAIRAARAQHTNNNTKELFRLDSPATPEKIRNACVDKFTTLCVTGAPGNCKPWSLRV
In short: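 Compound (100 μM) with xanthine oxidase, 100 μM Amplex Red, 0.4 U/mL horseradish peroxidase and 0.2 mM hypoxanthine. 15 min at 37 °C; H2O2-derived resorufin read by fluorescence, ex 530/em 590 nm.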

[3] = molecular target: T4, wild-type dehydrogenase domain of bacterial NOX5 (Cylindrospermum stagnale, UniProt K9WT99); assay: NADPH-depletion assay on purified wild-type NOX5 dehydrogenase domain; format: biochemical; conditions: wild-type domain, exogenous FAD 300 μM
T4 sequence (K9WT99 413-693): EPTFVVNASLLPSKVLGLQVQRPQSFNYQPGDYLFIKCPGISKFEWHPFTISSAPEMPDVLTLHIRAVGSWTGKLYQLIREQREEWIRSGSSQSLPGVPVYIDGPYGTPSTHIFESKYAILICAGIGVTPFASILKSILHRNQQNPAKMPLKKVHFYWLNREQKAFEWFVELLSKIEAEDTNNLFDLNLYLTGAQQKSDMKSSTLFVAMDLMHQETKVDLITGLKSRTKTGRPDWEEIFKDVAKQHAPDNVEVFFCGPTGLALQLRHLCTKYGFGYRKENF

[4] = molecular target: C-terminal mutant dehydrogenase domain of bacterial NOX5; assay: NADPH-depletion assay on C-terminal mutant NOX5 dehydrogenase domain; format: biochemical, Cylindrospermum stagnale
[5] = molecular target: full-length bacterial NOX5 (Cylindrospermum stagnale, UniProt K9WT99); assay: biochemical
[6] = tested on: C668S mutant of the NOX5 dehydrogenase domain; assay: Enzymatic assay on C668S mutant NOX5 dehydrogenase domain; format: biochemical, Cylindrospermum stagnale; conditions: enzymatic assays
In short: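 Purified strep-tagged C. stagnale NOX5 dehydrogenase domain (residues 413–693), C668S mutant, 1 μM in 50 mM Hepes pH 7.5 without added FAD. Run at 25 °C in a thermostatted spectrophotometer; rates followed as NADPH oxidation at 340 nm.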

Compound | IC50 (bacterial NOX5 [1]) [nM] | inhibition of NOX5 (in words) (bacterial NOX5 [2]) | inhibition of NOX2 (in words) (human NOX2; 100 μM compound, membranes) | inhibition of NOX4 (in words) (human NOX4) | inhibition of the hydrogen peroxide-producing activity of xanthine oxidase (xanthine oxidase) | αKi [3] [µM] | αKi ([4]; uncompetitive, low-activity mutant of the dehydrogenase domain) [µM] | Ki [5] [nM] | inhibition at 100 µM (human NOX2; read-out: inhibition of NOX2) [%] | inhibition of NOX2 with long incubation (human NOX2; sufficiently long incubation times (Fig. 7B)) | inhibition at 100 µM (human NOX4; read-out: inhibition of NOX4) [%] | inhibition of the mutant dehydrogenase ([4]; 100 μM inhibitor, C-terminal (PWLEL) low-activity mutant) | inhibition of the C668S mutant domain [6]
c1ccc2c(c1)[I+]c1ccccc1-2 [DPI, Diphenylene iodonium] | 3280 ± 1320 | full | full | full | powerful inhibitions; also recorded: inhibits xanthine oxidase | 127 ± 13 | 0.42 ± 0.06 | 980 ± 140 | – | – | – | – | –
c1ccc(Cn2nnc3c(Sc4nc5ccccc5o4)ncnc32)cc1 [VAS2870, 3-benzyl-7-(2-benzoxazolyl)thio-1,2,3-triazolo[4,5-d]pyrimidine] | – | – | – | powerful NOX4 inhibitors | – | – | – | – | 40 to 70 | became significant | 40 to 70 | 20–30% | could not inhibit the mutant domain
